Measured values from ChEMBL document CHEMBL1134459 (J Med Chem, 2001).
pIC50: −log10 of the molar value.

Columns and labels:
[1] = molecular target: T1, Intercellular adhesion molecule 1 (Homo sapiens, UniProt P05362); experiment: In vitro inhibitory potency compared to TNF-alpha induced Intercellular adhesion molecule-1 in human endothelial cells (ELISA assay); assay type: cell-based, Endothelial cell
How it was run: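 Primary HUVECs seeded at 5 × 10^4 cells/mL in EBM/2% FBS with supplements. After 24 h of compound at 37 °C, TNFα was added to 5 ng/mL final for 6 h at 37 °C. Cell-surface ICAM-1 was detected with a mouse monoclonal antibody, then HRP anti-mouse IgG and OPD, with absorbance at 490 nm. Triplicate determinations.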

[2] = molecular target: T1, Intercellular adhesion molecule 1; experiment: Inhibition of intercellular adhesion molecule-1 (ICAM1) in human endothelial cells; assay type: cell-based, Endothelial cell
How it was run: (§1)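 Whole-cell ELISA on primary HUVECs plated at 5 × 10^4 cells/mL in EBM/2% FBS with growth supplements. Compound preincubated 24 h at 37 °C, then inducer added (TNFα at 5 ng/mL final, or IL-1β or PMA in its place) for 6 h at 37 °C. Mouse monoclonal anti-E-selectin, anti-ICAM-1 or anti-VCAM-1 was applied overnight at 4 °C, then HRP anti-mouse IgG. Detection with OPD, A490. Triplicate assays.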

[3] = molecular target: T1, Intercellular adhesion molecule 1; experiment: In vitro inhibitory potency compared to PMA induced Intercellular adhesion molecule-1 in human endothelial cells (ELISA assay); assay type: cell-based, Endothelial cell; how it was run: as §1
[4] = molecular target: T2, E-selectin (Homo sapiens) (UniProt P16581); experiment: In vitro inhibitory potency compared to PMA induced Selectin E expression in human endothelial cells (ELISA assay) at 1 uM; assay type: cell-based; settings: Endothelial cell
T2 sequence (whole entry): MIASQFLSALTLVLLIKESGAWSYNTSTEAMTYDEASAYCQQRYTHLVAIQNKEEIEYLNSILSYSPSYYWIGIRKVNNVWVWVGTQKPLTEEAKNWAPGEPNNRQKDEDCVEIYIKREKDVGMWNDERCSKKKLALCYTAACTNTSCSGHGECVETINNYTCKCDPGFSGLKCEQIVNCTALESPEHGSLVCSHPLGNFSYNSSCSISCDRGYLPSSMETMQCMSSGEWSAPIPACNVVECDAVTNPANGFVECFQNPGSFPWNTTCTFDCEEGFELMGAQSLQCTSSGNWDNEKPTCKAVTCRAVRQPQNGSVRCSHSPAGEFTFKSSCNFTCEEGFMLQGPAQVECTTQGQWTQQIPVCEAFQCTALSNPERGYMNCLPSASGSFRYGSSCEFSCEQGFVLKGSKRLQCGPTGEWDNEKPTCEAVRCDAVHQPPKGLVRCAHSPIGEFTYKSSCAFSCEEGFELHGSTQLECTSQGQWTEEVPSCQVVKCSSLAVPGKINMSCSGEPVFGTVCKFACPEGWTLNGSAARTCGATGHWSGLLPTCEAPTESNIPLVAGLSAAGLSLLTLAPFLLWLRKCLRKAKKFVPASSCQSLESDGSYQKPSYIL
How it was run: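 HUVEC whole-cell ELISA with PMA substituted for TNFα as inducer. Compound preincubated 24 h at 37 °C, then 6 h induction at 37 °C. E-selectin detected with mouse monoclonal antibody and HRP anti-mouse IgG, OPD development, A490. Value given as percent inhibition at a single concentration of 1 µM.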

E-selectin [5] = molecular target: T3, E-selectin (Homo sapiens, UniProt P16581); experiment: Inhibition of selectin E in human endothelial cells; assay type: cell-based, Endothelial cell; how it was run: as §1
T3 sequence (P16581 whole entry): T2 sequence (whole entry)

E-selectin [6] = molecular target: T3, E-selectin; experiment: In vitro inhibitory potency compared to IL1-beta induced Selectin E in human endothelial cells (ELISA assay); assay type: cell-based, Endothelial cell; how it was run: as §1
E-selectin [7] = molecular target: T3, E-selectin; experiment: In vitro inhibitory potency compared to TNF-alpha induced Selectin E in human endothelial cells (ELISA assay); assay type: cell-based, Endothelial cell; how it was run: as §1
[8] = molecular target: T1, Intercellular adhesion molecule 1; experiment: In vitro inhibitory potency compared to IL1-beta induced Intercellular adhesion molecule-1 in human endothelial cells (ELISA assay); assay type: cell-based, Endothelial cell
How it was run: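 Primary HUVECs seeded at 5 × 10^4 cells/mL in EBM/2% FBS with EGF, bovine brain extract and gentamicin. Compound added next day for 24 h at 37 °C, then inducer (IL-1β or PMA, level not stated) for 6 h at 37 °C. Whole-cell ELISA used mouse monoclonal anti-ICAM-1 or anti-VCAM-1, HRP donkey anti-mouse IgG and OPD, read at 490 nm. Run in triplicate.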

Mus musculus [9] = experiment: Efficacy in serum sICAM-1 at 30 mg/kg of oral dosing in an inhaled allergen-induced cell influx in mice.; assay type: functional
How it was run: (§2)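 Mouse inhaled-allergen model. Compounds or vehicle (0.2% methylcellulose) given orally 18 h and 1 h before the first of two allergen inhalations. Lungs lavaged 24-27 h after the first inhalation. Read-outs were lavage cell count (no./µL), neutrophil and eosinophil percentages, and soluble ICAM-1 in serum and BAL 24 h after antigen. Values are mean ± SE.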

Mus musculus [10] = experiment: % Efficacy in eosinophils at 30 mg/kg of oral dosing in an inhaled allergen-induced cell influx in mice.; assay type: functional, Eosinophil; how it was run: as §2
Mus musculus [11] = experiment: % Efficacy in neutrophils at 30 mg/kg of oral dosing in an inhaled allergen-induced cell influx in mice.; assay type: functional; how it was run: as §2
Mus musculus [12] = experiment: Efficacy in lBAL sICAM-1 at 30 mg/kg of oral dosing in an inhaled allergen-induced cell influx in mice.; assay type: functional; how it was run: as §2
Mus musculus [13] = experiment: Efficacy in lavage cells at 30 mg/kg of oral dosing in an inhaled allergen-induced cell influx in mice.; assay type: functional; how it was run: as §2

T1 sequence (P05362 whole entry): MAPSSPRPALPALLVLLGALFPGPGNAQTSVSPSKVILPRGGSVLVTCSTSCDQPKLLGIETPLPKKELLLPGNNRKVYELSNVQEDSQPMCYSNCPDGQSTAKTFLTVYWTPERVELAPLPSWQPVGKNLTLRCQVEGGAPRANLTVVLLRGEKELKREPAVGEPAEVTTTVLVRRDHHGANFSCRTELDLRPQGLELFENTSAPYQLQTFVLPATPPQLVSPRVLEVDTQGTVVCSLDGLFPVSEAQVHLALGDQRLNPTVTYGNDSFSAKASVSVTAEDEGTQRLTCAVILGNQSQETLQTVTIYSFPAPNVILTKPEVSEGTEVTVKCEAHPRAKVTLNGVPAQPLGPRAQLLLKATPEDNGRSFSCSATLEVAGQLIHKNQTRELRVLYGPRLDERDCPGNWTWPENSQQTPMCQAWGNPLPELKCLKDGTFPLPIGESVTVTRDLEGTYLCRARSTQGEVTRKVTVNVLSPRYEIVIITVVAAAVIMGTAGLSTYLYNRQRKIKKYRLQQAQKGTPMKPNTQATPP

pIC50 [1] | pIC50 [2] | pIC50 [3] | inhibition [4] | pIC50 (E-selectin [5]) | pIC50 (E-selectin [6]) | pIC50 (E-selectin [7]) | pIC50 [8] | SMILES | Efficacy (Mus musculus [9]) | Efficacy (Mus musculus [10]) | Efficacy (Mus musculus [11]) | Efficacy (Mus musculus [12]) | Efficacy (Mus musculus [13])
8.30 | 8.30 | 8.30 | 46% | 8.22 | 8.30 | 8.40 | 8.70 | CNC(=O)c1cc2c(Oc3ccc(COCCOCCOC)cc3)cncc2s1 |  |  |  |  | 
 |  |  |  |  |  |  |  | CNC(=O)c1cc2c(Oc3ccc(C(F)(F)F)cc3)cncc2s1 | 19.6 µg/mL | 10% | 48% | 1.89 µg/mL | 107 number ul-1
